Experimental data: ChEMBL document CHEMBL2384912, “Design, synthesis, and inhibitory activity of potent, photoswitchable mast cell activation inhibitors” (J Med Chem, 2013)
Calls of active or inactive are those of the source. No cut-off for these calls is given here.

What was measured:
[1] = Ratio of DSCG IC50 to compound IC50 for human LAD2 mast cell; format: functional
[2] = test system: LAD2; test: Inhibition of human LAD2 mast cell activation assessed as compound 48/80-induced degranulation incubated for 30 mins prior to compound 48/80 challenge by beta-hexosaminidase release assay; format: functional, cell-based
How it was run: (§1)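 Supernatant was incubated with 2 mg/mL p-nitrophenyl-N-acetyl-D-glucosaminide in citrate buffer pH 4.5 for 1 h at 37 °C and stopped with 0.4 M glycine. A405 was read; % release = supernatant/(supernatant + lysate) × 100.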

[3] = test system: LAD2; test: Inhibition of human LAD2 mast cell activation assessed as compound 48/80-induced degranulation at 200 to 400 uM incubated for 30 mins prior to compound 48/80 challenge by beta-hexosaminidase release assay in presence of UV light; format: functional, cell-based
[4] = test system: LAD2; test: Inhibition of human LAD2 mast cell activation assessed as compound 48/80-induced degranulation at 200 to 400 uM incubated for 30 mins prior to compound 48/80 challenge by beta-hexosaminidase release assay; format: functional, cell-based; how it was run: as §1
[5] = test system: LAD2; test: Inhibition of human LAD2 mast cell activation assessed as compound 48/80-induced degranulation at 10 to 20 uM incubated for 30 mins prior to compound 48/80 challenge by beta-hexosaminidase release assay in presence of UV light; format: functional, cell-based
[6] = test system: LAD2; test: Inhibition of human LAD2 mast cell activation assessed as compound 48/80-induced degranulation at 10 to 20 uM incubated for 30 mins prior to compound 48/80 challenge by beta-hexosaminidase release assay; format: functional, cell-based; how it was run: as §1
[7] = test system: LAD2; test: Inhibition of human LAD2 mast cell activation assessed as compound 48/80-induced degranulation at 10 uM incubated for 30 mins prior to compound 48/80 challenge by beta-hexosaminidase release assay; format: functional, cell-based; how it was run: as §1
[8] = test system: LAD2; test: Inhibition of human LAD2 mast cell activation assessed as compound 48/80-induced degranulation at 100 uM incubated for 30 mins prior to compound 48/80 challenge by histamine release assay; format: functional, cell-based
How it was run: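 Supernatant histamine was derivatized: NaOH, then 0.25% o-phthalaldehyde in MeOH for 4 min at room temperature, then HCl. Fluorescence was read at ex 360/em 450 nm; n = 3.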

[9] = test system: LAD2; test: Inhibition of human LAD2 mast cell activation assessed as 1.0 uM compound 48/80-induced degranulation incubated for 30 mins prior to compound 48/80 challenge by beta-hexosaminidase release assay; format: functional, cell-based; how it was run: as §1
[10] = test system: LAD2; test: Inhibition of human LAD2 mast cell activation assessed as 0.1 uM compound 48/80-induced degranulation incubated for 30 mins prior to compound 48/80 challenge by beta-hexosaminidase release assay; format: functional, cell-based; how it was run: as §1
[11] = test system: LAD2; test: Inhibition of human LAD2 mast cell activation assessed as compound 48/80-induced degranulation at 1000 uM incubated for 30 mins prior to compound 48/80 challenge by beta-hexosaminidase release assay; format: functional, cell-based; how it was run: as §1

Compound: O=C([O-])c1cc(=O)c2c(OCc3ccc(/N=N/c4ccc(COc5cccc6oc(C(=O)[O-])cc(=O)c56)cc4)cc3)cccc2o1.[Na+].[Na+]
- Ratio IC50 [1]: 100
- IC50 [2]: 28 µM

Compound: O=C([O-])c1cc(=O)c2c(OCc3cccc(/N=N/c4cccc(COc5cccc6oc(C(=O)[O-])cc(=O)c56)c4)c3)cccc2o1.[Na+].[Na+]
- Ratio IC50 [1]: 100
- IC50 [2]: 10 µM

Compound: O=C(O)c1cc(=O)c2cc(/N=N/c3ccc4oc(C(=O)O)cc(=O)c4c3)ccc2o1
- inhibition [3]: Active
- inhibition [4]: Active

Compound: O=C(O)c1cc(=O)c2c(OCc3cccc(/N=N/c4cccc(COc5cccc6oc(C(=O)O)cc(=O)c56)c4)c3)cccc2o1 (mixture of isomers)
- inhibition [5]: Active
- inhibition [6]: Active

Compound: O=C(O)c1cc(=O)c2c(OCc3ccc(/N=N/c4ccc(COc5cccc6oc(C(=O)O)cc(=O)c56)cc4)cc3)cccc2o1 (mixture of isomers)
- inhibition [5]: Active
- inhibition [6]: Active

Compound: O=C(O)c1cc(=O)c2cc(/N=N/c3ccc4oc(C(=O)O)cc(=O)c4c3)ccc2o1 (mixture of isomers)
- inhibition [3]: Active
- inhibition [4]: Active

Compound: O=C(O)c1cc(=O)c2c(OCc3cccc(/N=N/c4cccc(COc5cccc6oc(C(=O)O)cc(=O)c56)c4)c3)cccc2o1
- inhibition [7]: Active
- inhibition [5]: Active
- inhibition [8]: Active
- inhibition [6]: Active

Compound: O=C(O)c1cc(=O)c2c(OCC(O)COc3cccc4oc(C(=O)O)cc(=O)c34)cccc2o1 [CROMOLYN SODIUM]
- IC50 [2]: > 1000 µM
- inhibition [9]: inactive
- Activity [8]: inactive
- inhibition [10]: Active
- inhibition [11]: Active

Compound: O=C(O)c1cc(=O)c2c(OCc3ccc(/N=N/c4ccc(COc5cccc6oc(C(=O)O)cc(=O)c56)cc4)cc3)cccc2o1
- inhibition [5]: Active
- inhibition [6]: Active
